Measured values as given in ChEMBL document CHEMBL2412955, “Synthesis and antibacterial activities of N-substituted-glycinyl 1H-1,2,3-triazolyl oxazolidinones” (2013).
≈ marks a conversion by molar mass, not a printed value.

Experiments:
Format in all cases: functional
[1] = test system: Staphylococcus aureus; assay: Antibacterial activity against Staphylococcus aureus ATCC 25923 after 18 hrs by […] in presence of human plasma; details: ATCC 25923, Plasma
Outline: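 To gauge plasma protein binding and/or plasma instability, MIC was determined in Mueller-Hinton broth containing 50% human plasma. Linezolid served as a reference agent. Ratio compares this MIC with the MIC obtained without plasma.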

[2] = test system: Staphylococcus aureus; assay: Antibacterial activity against Staphylococcus aureus ATCC 25923 after 18 hrs by NCCLS agar dilution method; details: ATCC 25923, 18 h
Outline: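 Plain Mueller-Hinton agar, agar dilution per NCCLS, concentrations 0.12–64 µg/ml. Test agents in 80% DMSO in water, linezolid in 40% water in ethanol, vancomycin in water. Final inoculum 10^7 CFU/ml, 35 °C for 18 h. MIC = lowest concentration inhibiting visible growth.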

[3] = test system: Moraxella catarrhalis; assay: Antibacterial activity against Moraxella catarrhalis ATCC 8176 after 18 hrs by NCCLS agar dilution method; details: ATCC 8176, 18 h
Outline: (§1)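 NCCLS agar dilution on Mueller-Hinton agar with 5% sheep blood added to support growth. Drug dilutions 0.12–64 µg/ml. Test agents in 80% DMSO in water, linezolid in 40% water in ethanol. Final inoculum 10^7 CFU/ml, 18 h at 35 °C. MIC read as the lowest concentration with no visible growth.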

[4] = test system: Streptococcus pneumoniae; assay: Antibacterial activity against penicillin-resistant Streptococcus pneumoniae after 18 hrs by NCCLS agar dilution method
Outline: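 Agar dilution was run on Mueller-Hinton agar supplemented with 5% sheep blood, with drug dilutions from 0.12 to 64 µg/ml. Test compounds were dissolved in 80% DMSO in water. Final inoculum was 10^7 CFU/ml, incubated at 35 °C for 18 h. MIC was the lowest concentration preventing visible growth.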

[5] = test system: Haemophilus influenzae; assay: Antibacterial activity against Haemophilus influenzae ATCC 49247 after 18 hrs by NCCLS agar dilution method; details: ATCC 49247, 18 h; outline: as §1
[6] = test system: Escherichia coli; assay: Antibacterial activity against Escherichia coli ATCC 25922 after 18 hrs by NCCLS agar dilution method; details: ATCC 25922, 18 h
Outline: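 Agar dilution per NCCLS on Mueller-Hinton agar, drug dilutions 0.12–64 µg/ml. Linezolid dissolved in 40% water in ethanol, vancomycin in water, test agents in 80% DMSO in water. Inoculum 10^7 CFU/ml (final), incubated 35 °C for 18 h. MIC is the lowest concentration preventing visible growth.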

[7] = test system: Enterococcus; assay: Antibacterial activity against vancomycin-resistant Enterococcus after 18 hrs by NCCLS agar dilution method
Outline: (§2)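 Clinical isolates were tested by agar dilution on Mueller-Hinton agar with drug dilutions from 0.12 to 64 µg/ml. Test compounds were dissolved in 80% DMSO in water. Final inoculum was 10^7 CFU/ml, incubated at 35 °C for 18 h. MIC was the lowest concentration inhibiting visible growth.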

[8] = test system: Enterococcus; assay: Antibacterial activity against vancomycin-susceptible Enterococcus after 18 hrs by NCCLS agar dilution method; outline: as §2
[9] = test system: Staphylococcus; assay: Antibacterial activity against methicillin-susceptible coagulase-negative Staphylococcus after 18 hrs by NCCLS agar dilution method; outline: as §2
[10] = test system: Staphylococcus; assay: Antibacterial activity against methicillin-resistant coagulase-negative Staphylococcus after 18 hrs by NCCLS agar dilution method; outline: as §2
[11] = test system: Staphylococcus aureus; assay: Antibacterial activity against methicillin-susceptible Staphylococcus aureus after 18 hrs by NCCLS agar dilution method; outline: as §2
[12] = test system: Staphylococcus aureus; assay: Antibacterial activity against methicillin-resistant Staphylococcus aureus after 18 hrs by NCCLS agar dilution method; outline: as §2

Structure (SMILES) | MIC [1] [mg/L] | MIC [2] [mg/L] | MIC [3] [mg/L] | MIC [4] [mg/L] | MIC [5] [mg/L] | MIC [6] [mg/L] | MIC [7] [mg/L] | MIC [8] [mg/L] | MIC [9] [mg/L] | MIC [10] [mg/L] | MIC [11] [mg/L] | MIC [12] [mg/L]
Cc1cn(C[C@H]2CN(c3ccc(N4CCN(C(=O)CNC(=O)C(F)(F)F)CC4)c(F)c3)C(=O)O2)nn1 | 16 | 8 (≈ 15.6 µM) | 16 (≈ 31.2 µM) | 1 (≈ 1.95 µM) | 32 (≈ 62.3 µM) | > 64 | 4 (≈ 7.79 µM) | 4 (≈ 7.79 µM) | 4 (≈ 7.79 µM) | 4 (≈ 7.79 µM) | 4 (≈ 7.79 µM) | 4 (≈ 7.79 µM)
CC(C)(C)OC(=O)NCC(=O)N1CCN(c2ccc(N3C[C@H](Cn4ccnn4)OC3=O)cc2F)CC1 | 8 | 4 (≈ 7.94 µM) | 32 (≈ 63.6 µM) | 2 (≈ 3.97 µM) | > 64 | > 64 | 2 (≈ 3.97 µM) | 2 (≈ 3.97 µM) | 2 (≈ 3.97 µM) | 2 (≈ 3.97 µM) | 2 (≈ 3.97 µM) | 2 (≈ 3.97 µM)
Cc1cn(C[C@H]2CN(c3ccc(N4CCN(C(=O)CNC(=O)OC(C)(C)C)CC4)c(F)c3)C(=O)O2)nn1 | 16 | 4 (≈ 7.73 µM) | 16 (≈ 30.9 µM) | 4 (≈ 7.73 µM) | ≥ 64 | > 64 | 8 (≈ 15.5 µM) | 4 (≈ 7.73 µM) | 4 (≈ 7.73 µM) | 4 (≈ 7.73 µM) | 4 (≈ 7.73 µM) | 8 (≈ 15.5 µM)
CC(=O)NCC(=O)N1CCN(c2ccc(N3C[C@H](Cn4ccnn4)OC3=O)cc2F)CC1 | 8 | 4 (≈ 8.98 µM) | 32 (≈ 71.8 µM) | 1 (≈ 2.24 µM) | 64 (≈ 144 µM) | > 64 | 2 (≈ 4.49 µM) | 2 (≈ 4.49 µM) | 2 (≈ 4.49 µM) | 2 (≈ 4.49 µM) | 2 (≈ 4.49 µM) | 4 (≈ 8.98 µM)
CC(=O)NCC(=O)N1CCN(c2ccc(N3C[C@H](Cn4cc(C)nn4)OC3=O)cc2F)CC1 | 8 | 4 (≈ 8.71 µM) | 16 (≈ 34.8 µM) | 1 (≈ 2.18 µM) | 32 (≈ 69.6 µM) | > 64 | 4 (≈ 8.71 µM) | 2 (≈ 4.35 µM) | 2 (≈ 4.35 µM) | 2 (≈ 4.35 µM) | 2 (≈ 4.35 µM) | 2 (≈ 4.35 µM)
Cc1cn(C[C@H]2CN(c3ccc(N4CCN(C(=O)CNC(=O)C(Cl)Cl)CC4)c(F)c3)C(=O)O2)nn1 | 16 | 8 (≈ 15.1 µM) | 16 (≈ 30.3 µM) | 2 (≈ 3.79 µM) | > 32 | > 64 | 4 (≈ 7.57 µM) | 4 (≈ 7.57 µM) | 4 (≈ 7.57 µM) | 4 (≈ 7.57 µM) | 4 (≈ 7.57 µM) | 4 (≈ 7.57 µM)
CCOC(=O)CC(=O)NCC(=O)N1CCN(c2ccc(N3C[C@H](Cn4ccnn4)OC3=O)cc2F)CC1 | 16 | 8 (≈ 15.5 µM) | 32 (≈ 61.8 µM) | 2 (≈ 3.86 µM) | 64 (≈ 124 µM) | > 64 | 8 (≈ 15.5 µM) | 4 (≈ 7.73 µM) | 4 (≈ 7.73 µM) | 4 (≈ 7.73 µM) | 4 (≈ 7.73 µM) | 4 (≈ 7.73 µM)
CCOC(=O)CC(=O)NCC(=O)N1CCN(c2ccc(N3C[C@H](Cn4cc(C)nn4)OC3=O)cc2F)CC1 | 16 | 8 (≈ 15.1 µM) | > 64 | 4 (≈ 7.53 µM) | > 64 | > 64 | 4 (≈ 7.53 µM) | 4 (≈ 7.53 µM) | 4 (≈ 7.53 µM) | 4 (≈ 7.53 µM) | 4 (≈ 7.53 µM) | 4 (≈ 7.53 µM)
